Reference: ChEMBL document CHEMBL5661979, “Pharmacological inhibition of BMK1 suppresses tumor growth through promyelocytic leukemia protein” (Cancer Cell, 2010)

How the values were obtained:
[1] = target: Dual specificity mitogen-activated protein kinase kinase 1 (Homo sapiens, UniProt Q02750); test: Inhibition of MAP2K1 in human HeLa cells lysate pre incubated for 15 mins followed by ADP acyl phosphate probe addition and measured after 10 mins by LC-MS/MS analysis; assay type: subcellular
[2] = target: T1, Serine/threonine-protein kinase Sgk3 (Homo sapiens) (UniProt Q96BR1); test: Inhibition of SGK3 in human HeLa cells lysate at 10 uM pre incubated for 15 mins followed by ADP acyl phosphate probe addition and measured after 10 mins by LC-MS/MS analysis relative to control; assay type: subcellular; conditions: time 25.0 min
T1 sequence (whole entry): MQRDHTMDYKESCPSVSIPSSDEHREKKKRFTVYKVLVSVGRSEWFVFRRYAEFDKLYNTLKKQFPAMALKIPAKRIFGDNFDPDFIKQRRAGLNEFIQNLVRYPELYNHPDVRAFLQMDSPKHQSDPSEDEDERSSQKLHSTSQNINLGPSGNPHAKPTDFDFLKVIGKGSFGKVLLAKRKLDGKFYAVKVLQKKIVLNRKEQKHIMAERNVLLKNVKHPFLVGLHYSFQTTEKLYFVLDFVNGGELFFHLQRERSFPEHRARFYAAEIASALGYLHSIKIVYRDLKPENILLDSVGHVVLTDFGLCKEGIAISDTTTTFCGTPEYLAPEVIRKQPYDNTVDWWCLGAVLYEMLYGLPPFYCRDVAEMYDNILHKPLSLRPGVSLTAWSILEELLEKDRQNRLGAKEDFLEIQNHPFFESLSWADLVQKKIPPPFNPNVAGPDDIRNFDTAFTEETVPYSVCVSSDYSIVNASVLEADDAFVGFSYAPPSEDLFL

[3] = target: T2, Mitogen-activated protein kinase kinase kinase 7 (Homo sapiens) (UniProt O43318); test: Inhibition of TAK1 in human HeLa cells lysate at 50 uM pre incubated for 15 mins followed by ATP acyl phosphate probe addition and measured after 10 mins by LC-MS/MS analysis relative to control; assay type: subcellular; conditions: time 25.0 min
T2 sequence (whole entry): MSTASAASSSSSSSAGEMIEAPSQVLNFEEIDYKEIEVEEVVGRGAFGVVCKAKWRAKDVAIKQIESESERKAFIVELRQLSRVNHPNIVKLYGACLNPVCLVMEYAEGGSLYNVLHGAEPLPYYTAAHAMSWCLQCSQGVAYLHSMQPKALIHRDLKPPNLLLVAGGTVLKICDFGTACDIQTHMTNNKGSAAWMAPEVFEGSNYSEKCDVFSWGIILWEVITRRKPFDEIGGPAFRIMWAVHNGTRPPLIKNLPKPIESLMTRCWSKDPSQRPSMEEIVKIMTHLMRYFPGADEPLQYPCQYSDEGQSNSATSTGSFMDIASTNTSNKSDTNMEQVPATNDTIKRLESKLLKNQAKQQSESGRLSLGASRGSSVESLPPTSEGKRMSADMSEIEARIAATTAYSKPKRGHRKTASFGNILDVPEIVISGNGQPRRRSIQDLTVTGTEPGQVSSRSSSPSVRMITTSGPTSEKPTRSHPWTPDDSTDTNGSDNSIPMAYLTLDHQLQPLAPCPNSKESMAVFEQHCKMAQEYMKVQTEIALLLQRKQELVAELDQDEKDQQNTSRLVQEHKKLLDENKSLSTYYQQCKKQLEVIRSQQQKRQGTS

[4] = target: T3, Phosphorylase b kinase gamma catalytic chain, liver/testis isoform (Homo sapiens) (UniProt P15735); test: Inhibition of PHKg2 in human HeLa cells lysate at 50 uM pre incubated for 15 mins followed by ATP acyl phosphate probe addition and measured after 10 mins by LC-MS/MS analysis relative to control; assay type: subcellular; conditions: time 25.0 min
T3 sequence (whole entry): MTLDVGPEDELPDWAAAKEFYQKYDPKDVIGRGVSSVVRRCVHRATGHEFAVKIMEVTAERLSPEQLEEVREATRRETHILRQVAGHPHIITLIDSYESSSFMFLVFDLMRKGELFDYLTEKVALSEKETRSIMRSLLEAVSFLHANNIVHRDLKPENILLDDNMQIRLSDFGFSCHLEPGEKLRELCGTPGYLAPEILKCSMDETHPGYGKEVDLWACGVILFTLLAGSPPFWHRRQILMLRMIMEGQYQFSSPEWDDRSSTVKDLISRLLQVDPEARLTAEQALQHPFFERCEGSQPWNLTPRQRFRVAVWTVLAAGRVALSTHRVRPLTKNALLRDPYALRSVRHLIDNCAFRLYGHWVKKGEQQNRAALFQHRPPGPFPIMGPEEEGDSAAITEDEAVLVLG

[5] = Inhibition of MAP3K5/MAP3K6/MAP3K15 in human HeLa cells lysate at 50 uM pre incubated for 15 mins followed by ATP acyl phosphate probe addition and measured after 10 mins by LC-MS/MS analysis relative to control; conditions: 25 min, condition cancer
[6] = target: T4, Serine/threonine-protein kinase 4 (Homo sapiens) (UniProt Q13043); test: Inhibition of MST1 in human HeLa cells lysate at 10 uM pre incubated for 15 mins followed by ATP acyl phosphate probe addition and measured after 10 mins by LC-MS/MS analysis relative to control; assay type: subcellular; conditions: time 25.0 min
T4 sequence (whole entry): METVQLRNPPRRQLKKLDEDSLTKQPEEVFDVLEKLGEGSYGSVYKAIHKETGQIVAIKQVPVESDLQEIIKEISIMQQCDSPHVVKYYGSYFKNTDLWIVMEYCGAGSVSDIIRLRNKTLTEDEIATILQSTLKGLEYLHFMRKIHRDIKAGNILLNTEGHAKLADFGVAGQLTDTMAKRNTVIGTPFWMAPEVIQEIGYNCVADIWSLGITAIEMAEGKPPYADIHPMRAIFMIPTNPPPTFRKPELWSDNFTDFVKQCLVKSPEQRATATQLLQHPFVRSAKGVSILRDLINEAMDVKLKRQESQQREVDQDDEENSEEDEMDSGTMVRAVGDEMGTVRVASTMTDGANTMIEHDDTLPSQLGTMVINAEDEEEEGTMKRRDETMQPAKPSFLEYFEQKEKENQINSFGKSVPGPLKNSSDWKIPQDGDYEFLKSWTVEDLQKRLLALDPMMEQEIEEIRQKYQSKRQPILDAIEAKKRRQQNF

[7] = target: RAC-alpha serine/threonine-protein kinase (Homo sapiens, UniProt P31749); test: Inhibition of AKT1 in human HeLa cells lysate at 2 uM pre incubated for 15 mins followed by ATP acyl phosphate probe addition and measured after 10 mins by LC-MS/MS analysis relative to control; assay type: subcellular; conditions: time 25.0 min
Chain of RAC-alpha serine/threonine-protein kinase (P31749 whole entry, the tested form may be a part): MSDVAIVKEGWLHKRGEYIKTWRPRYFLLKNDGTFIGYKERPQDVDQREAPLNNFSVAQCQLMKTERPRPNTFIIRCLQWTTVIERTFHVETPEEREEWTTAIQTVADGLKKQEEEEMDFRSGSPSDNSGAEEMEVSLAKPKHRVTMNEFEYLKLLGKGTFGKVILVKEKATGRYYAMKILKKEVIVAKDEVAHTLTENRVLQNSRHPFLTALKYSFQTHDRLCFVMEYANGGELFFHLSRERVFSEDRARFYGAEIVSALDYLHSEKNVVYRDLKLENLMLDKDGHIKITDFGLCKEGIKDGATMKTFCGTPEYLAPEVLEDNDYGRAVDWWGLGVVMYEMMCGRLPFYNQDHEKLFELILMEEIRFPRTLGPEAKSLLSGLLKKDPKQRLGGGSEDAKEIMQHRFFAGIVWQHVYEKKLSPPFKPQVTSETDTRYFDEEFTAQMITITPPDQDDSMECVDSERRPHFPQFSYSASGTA
Summary of the method: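 HeLa cell lysates (5 mg/mL total protein) were preincubated with inhibitor at 0, 0.8, 2, 10 or 50 μM for 15 min. ATP or ADP acylphosphate probe was then added (5 μM final) for 10 min, and reactions were stopped with urea. Up to four fragment ions per kinase probe-peptide were quantified by targeted MS. % inhibition was taken relative to untreated lysate. Run in duplicate.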

Chain of Dual specificity mitogen-activated protein kinase kinase 1 (Q02750 whole entry): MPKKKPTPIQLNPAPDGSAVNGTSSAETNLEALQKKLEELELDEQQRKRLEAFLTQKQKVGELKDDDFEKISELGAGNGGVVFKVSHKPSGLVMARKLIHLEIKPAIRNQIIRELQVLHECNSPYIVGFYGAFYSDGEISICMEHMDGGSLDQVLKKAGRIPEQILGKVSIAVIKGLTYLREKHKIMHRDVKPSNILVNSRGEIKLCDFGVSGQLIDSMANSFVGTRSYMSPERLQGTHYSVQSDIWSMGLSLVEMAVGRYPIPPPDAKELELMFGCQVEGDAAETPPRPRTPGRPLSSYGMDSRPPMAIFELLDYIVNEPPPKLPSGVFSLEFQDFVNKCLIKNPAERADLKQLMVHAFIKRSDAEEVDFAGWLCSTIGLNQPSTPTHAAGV

SMILES: CCOc1cc(N2CCC(O)CC2)ccc1Nc1ncc2c(n1)N(C)c1ccccc1C(=O)N2C
- IC50 [1]: > 50 µM
- inhibition [2]: -0.3%
- inhibition [3]: 15.7%
- inhibition [4]: 8.5%
- inhibition at 50 µM [5]: 2.5%
- inhibition [6]: 1.1%
- inhibition [7]: -6.9%
